# Data reported in ChEMBL document CHEMBL4680165, “β-Lactams with antiproliferative and antiapoptotic activity in breast and chemoresistant colon cancer cells” (Eur J Med Chem, 2020).
# pIC50: −log10 of the molar value.
# How the values were obtained:
# MCF7 [1] = test: Antiproliferative activity against human MCF7 cells assessed as reduction in cell viability after 72 hrs by alamar blue assay; type: functional, cell-based; conditions: MCF7, 72 h
# Outline: (§1)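 Cells seeded at 5 x 10^3/well (MCF-7) or 1 x 10^4/well (HT-29, HEK-293T) and treated after 24 h with serial dilutions (0.001-100 µM) in 1% v/v ethanol vehicle. Alamar Blue 10% v/v added at 72 h, then 3-5 h at 37 °C in the dark; fluorescence ex 530/em 590 nm. Viability relative to vehicle; IC50 from dose-response curves; mean of three experiments in triplicate.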
# HT-29 [2] = test: Antiproliferative activity against human HT-29 cells assessed as reduction in cell viability after 72 hrs by alamar blue assay; type: functional, cell-based; conditions: HT-29, 72 h; outline: as §1
# [3] = Selectivity index, ratio of IC50 for human MCF7 cells to IC50 for human HT-29 cells assessed as reduction in cell viability after 72 hrs by alamar blue assay; type: functional
# CCRF-CEM = test: Antiproliferative activity against human CCRF-CEM cells assessed as cell growth inhibition; type: functional
# Outline: (§2)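 NCI 60 cell line screen. Five concentrations (100, 10, 1, 0.1 and 0.01 µM) with 48 h drug exposure. GI50 is the molar concentration giving 50% growth inhibition; TGI and LC50 were also derived.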
# HL-60 = test: Antiproliferative activity against human HL60 cells assessed as cell growth inhibition; type: functional; outline: as §2
# K562 = test: Antiproliferative activity against human K-562 cells assessed as cell growth inhibition; type: functional; outline: as §2
# MOLT-4 = test: Antiproliferative activity against human MOLT-4 cells assessed as cell growth inhibition; type: functional; outline: as §2
# RPMI-8226 = test: Antiproliferative activity against human RPMI-8226 cells assessed as cell growth inhibition; type: functional; outline: as §2
# SR = test: Antiproliferative activity against human SR cells assessed as cell growth inhibition; type: functional
# Outline: (§3)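 NCI60 cell line screen: cells exposed for 48 h to five concentrations (100, 10, 1, 0.1 and 0.01 µM). GI50 is the molar concentration giving 50% growth inhibition; TGI and LC50 were also determined.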
# A549 = test: Antiproliferative activity against human A549 cells assessed as cell growth inhibition; type: functional; outline: as §2
# EKVX = test: Antiproliferative activity against human EKVX cells assessed as cell growth inhibition; type: functional; outline: as §2
# HOP-62 = test: Antiproliferative activity against human HOP-62 cells assessed as cell growth inhibition; type: functional; outline: as §2
# HOP-92 = test: Antiproliferative activity against human HOP-92 cells assessed as cell growth inhibition; type: functional; outline: as §2
# NCI-H226 = test: Antiproliferative activity against human NCI-H226 cells assessed as cell growth inhibition; type: functional; outline: as §2
# NCI-H23 = test: Antiproliferative activity against human NCI-H23 cells assessed as cell growth inhibition; type: functional; outline: as §2
# [4] = Antiproliferative activity against human NCI-H332M cells assessed as cell growth inhibition; type: functional; outline: as §2
# NCI-H460 = test: Antiproliferative activity against human NCI-H460 cells assessed as cell growth inhibition; type: functional; outline: as §2
# NCI-H522 = test: Antiproliferative activity against human […] cells assessed as cell growth inhibition; type: functional; outline: as §2
# COLO 205 = test: Antiproliferative activity against human COLO 205 cells assessed as cell growth inhibition; type: functional; outline: as §2
# HCC 2998 = test: Antiproliferative activity against human HCC-2998 cells assessed as cell growth inhibition; type: functional; outline: as §2
# HCT-116 = test: Antiproliferative activity against human HCT-116 cells assessed as cell growth inhibition; type: functional; outline: as §2
# HCT-15 = test: Antiproliferative activity against human HCT-15 cells assessed as cell growth inhibition; type: functional; outline: as §2
# HT-29 [5] = test: Antiproliferative activity against human HT-29 cells assessed as cell growth inhibition; type: functional; outline: as §2
# KM12 = test: Antiproliferative activity against human KM12 cells assessed as cell growth inhibition; type: functional; outline: as §2
# SW-620 = test: Antiproliferative activity against human SW-620 cells assessed as cell growth inhibition; type: functional; outline: as §3
# SF-268 = test: Antiproliferative activity against human SF-268 cells assessed as cell growth inhibition; type: functional; outline: as §2
# SF-295 = test: Antiproliferative activity against human SF295 cells assessed as cell growth inhibition; type: functional; outline: as §2
# SF-539 = test: Antiproliferative activity against human SF539 cells assessed as cell growth inhibition; type: functional; outline: as §3
# SNB-19 = test: Antiproliferative activity against human SNB-19 cells assessed as cell growth inhibition; type: functional; outline: as §3
# SNB-75 = test: Antiproliferative activity against human SNB-75 cells assessed as cell growth inhibition; type: functional; outline: as §3
# U-251 = test: Antiproliferative activity against human U251 cells assessed as cell growth inhibition; type: functional; outline: as §3
# PC-3 = test: Antiproliferative activity against human PC-3 cells assessed as cell growth inhibition; type: functional; outline: as §2
# DU-145 = test: Antiproliferative activity against human DU-145 cells assessed as cell growth inhibition; type: functional; outline: as §2
# LOX IMVI = test: Antiproliferative activity against human LOX IMVI cells assessed as cell growth inhibition; type: functional; outline: as §2
# Malme-3M = test: Antiproliferative activity against human Malme-3M cells assessed as cell growth inhibition; type: functional; outline: as §2
# M14 = test: Antiproliferative activity against human M14 cells assessed as cell growth inhibition; type: functional; outline: as §2
# MDA-MB-435 = test: Antiproliferative activity against human MDA-MB-435 cells assessed as cell growth inhibition; type: functional; outline: as §2
# SK-MEL-2 = test: Antiproliferative activity against human SK-MEL-2 cells assessed as cell growth inhibition; type: functional; outline: as §3
# SK-MEL-28 = test: Antiproliferative activity against human SK-MEL-28 cells assessed as cell growth inhibition; type: functional; outline: as §3
# SK-MEL-5 = test: Antiproliferative activity against human SK-MEL-5 cells assessed as cell growth inhibition; type: functional; outline: as §3
# UACC-62 = test: Antiproliferative activity against human UACC-62 cells assessed as cell growth inhibition; type: functional; outline: as §3
# IGROV-1 = test: Antiproliferative activity against human IGROV-1 cells assessed as cell growth inhibition; type: functional; outline: as §2
# OVCAR-3 = test: Antiproliferative activity against human OVCAR-3 cells assessed as cell growth inhibition; type: functional; outline: as §2
# OVCAR-4 = test: Antiproliferative activity against human OVCAR-4 cells assessed as cell growth inhibition; type: functional; outline: as §2
# OVCAR-5 = test: Antiproliferative activity against human OVCAR-5 cells assessed as cell growth inhibition; type: functional; outline: as §2
# OVCAR-8 = test: Antiproliferative activity against human OVCAR-8 cells assessed as cell growth inhibition; type: functional; outline: as §2
# NCI/ADR-RES = test: Antiproliferative activity against human NCI/ADR-RES cells assessed as cell growth inhibition; type: functional; outline: as §2
# SK-OV-3 = test: Antiproliferative activity against human SK-OV-3 cells assessed as cell growth inhibition; type: functional; outline: as §3
# 786-0 = test: Antiproliferative activity against human 786-0 cells assessed as cell growth inhibition; type: functional; outline: as §2
# A498 = test: Antiproliferative activity against human A498 cells assessed as cell growth inhibition; type: functional; outline: as §2
# ACHN = test: Antiproliferative activity against human ACHN cells assessed as cell growth inhibition; type: functional; outline: as §2
# CAKI-1 = test: Antiproliferative activity against human […] cells assessed as cell growth inhibition; type: functional; outline: as §2
# SN12C = test: Antiproliferative activity against human SN12C cells assessed as cell growth inhibition; type: functional; outline: as §3
# TK-10 = test: Antiproliferative activity against human TK-10 cells assessed as cell growth inhibition; type: functional; outline: as §3
# UO-31 = test: Antiproliferative activity against human UO-31 cells assessed as cell growth inhibition; type: functional; outline: as §3
# MCF7 [6] = test: Antiproliferative activity against human MCF7 cells assessed as cell growth inhibition; type: functional; outline: as §2
# MDA-MB-231 = test: Antiproliferative activity against human MDA-MB-231 cells assessed as cell growth inhibition; type: functional; outline: as §2
# Hs-578T = test: Antiproliferative activity against human Hs-578T cells assessed as cell growth inhibition; type: functional; outline: as §2
# BT-549 = test: Antiproliferative activity against human BT-549 cells assessed as cell growth inhibition; type: functional; outline: as §2
# T47D = test: Antiproliferative activity against human T47D cells assessed as cell growth inhibition; type: functional; outline: as §3
# MDA-MB-468 = test: Antiproliferative activity against human MDA-MB-468 cells assessed as cell growth inhibition; type: functional; outline: as §2
# [7] = system: UDP-glucuronosyltransferases (UGTs); test: Metabolic stability in human liver microsomes assessed as UGT-mediated N-glucuronidation by measuring half life at 3 uM measured up to 45 mins by LC-MS/MS analysis; type: ADME; conditions: microsomes, 0.75 h, 3 µM
# Outline: (§4)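 Pooled human liver microsomes (0.5 mg/mL protein final) with alamethicin (25 µg/mg) in 0.1 M phosphate pH 7.4, compound 3 µM final (0.25% DMSO), preincubated 37 °C. Reaction started with UDPGA (1 mM final). Sampled at 0, 5, 15, 30, 45 min into methanol, analysed by LC-MS/MS. Minus-UDPGA control run 45 min. Single incubations; t½ and CLint taken from the elimination rate constant.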
# [8] = system: UDP-glucuronosyltransferases (UGTs); test: Metabolic stability in human liver microsomes assessed as UGT-mediated N-glucuronidation by measuring intrinsic clearance at 3 uM measured up to 45 mins by LC-MS/MS analysis; type: ADME; conditions: microsomes, 0.75 h, 3 µM; outline: as §4
compound,measurement,setting,value
COc1ccc([C@H]2[C@H](c3ccccc3)C(=O)N2c2cc(OC)c(OC)c(OC)c2)cc1F,pIC50,MCF7 [1],7.77
same,pIC50,HT-29 [2],8.05
same,Ratio IC50,[3],1.88
same,GI50,CCRF-CEM,36.1 nM
same,GI50,HL-60,22.3 nM
same,GI50,K562,32.1 nM
same,GI50,MOLT-4,38.1 nM
same,GI50,RPMI-8226,41.3 nM
same,GI50,SR,37.3 nM
same,GI50,A549,36.8 nM
same,GI50,EKVX,77.6 nM
same,GI50,HOP-62,37.9 nM
same,GI50,HOP-92,2840 nM
same,GI50,NCI-H226,35 nM
same,GI50,NCI-H23,48.9 nM
same,GI50,[4],68.7 nM
same,GI50,NCI-H460,34.4 nM
same,GI50,NCI-H522,18.6 nM
same,GI50,COLO 205,19.4 nM
same,GI50,HCC 2998,39.4 nM
same,GI50,HCT-116,32.4 nM
same,GI50,HCT-15,33.6 nM
same,GI50,HT-29 [5],26 nM
same,GI50,KM12,33.1 nM
same,GI50,SW-620,41.9 nM
same,GI50,SF-268,44.3 nM
same,GI50,SF-295,29 nM
same,GI50,SF-539,23.4 nM
same,GI50,SNB-19,49.9 nM
same,GI50,SNB-75,31.4 nM
same,GI50,U-251,35.9 nM
same,GI50,PC-3,40.3 nM
same,GI50,DU-145,35.4 nM
same,GI50,LOX IMVI,29.6 nM
same,GI50,Malme-3M,> 100000 nM
same,GI50,M14,22.6 nM
same,GI50,MDA-MB-435,18.7 nM
same,GI50,SK-MEL-2,35.4 nM
same,GI50,SK-MEL-28,1370 nM
same,GI50,SK-MEL-5,27.1 nM
same,GI50,UACC-62,54.3 nM
same,GI50,IGROV-1,42.8 nM
same,GI50,OVCAR-3,28 nM
same,GI50,OVCAR-4,87.1 nM
same,GI50,OVCAR-5,51.7 nM
same,GI50,OVCAR-8,34.4 nM
same,GI50,NCI/ADR-RES,39.4 nM
same,GI50,SK-OV-3,34.8 nM
same,GI50,786-0,31.4 nM
same,GI50,A498,27 nM
same,GI50,ACHN,44 nM
same,GI50,CAKI-1,33.2 nM
same,GI50,SN12C,56.1 nM
same,GI50,TK-10,1680 nM
same,GI50,UO-31,77.1 nM
same,GI50,MCF7 [6],29.6 nM
same,GI50,MDA-MB-231,45.2 nM
same,GI50,Hs-578T,43.4 nM
same,GI50,BT-549,26.6 nM
same,GI50,T47D,> 100000 nM
same,GI50,MDA-MB-468,28.7 nM
same,t1/2,[7],23.5 h
same,CLH,[8],0.98 µL/min/mg
